Source: PubChem BioAssay (Sanford-Burnham Center for Chemical Genomics)
SENP7 inh – SENP7 protease inhibitors, primary screen, biochemical, luminescence, uHTS. Sentrin-specific protease 7 (Homo sapiens), Q9BQF6. recombinant SENP7, Z-RLRGG-aminoluciferin luminescence, 40 min. inhibition, % at 5 µM. 330,000 compounds, 1.5% hits. AID 434973, 2010;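 active = inhibition above about 50% at the single test dose, limit read from the data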;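 also: plate controls were DMSO with enzyme for no effect and no enzyme buffer wells for full effect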
SENP6 block – SENP6 protease inhibitors, primary screen, biochemical, luminescence, uHTS; inhibition, % at 10 µM; Recombinant SENP6 catalytic domain, aminoluciferin luminescence; Sentrin-specific protease 6 (Homo sapiens), Q9GZR1; 330,000 compounds, 1.8% hits; AID 2599, 2010;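 active = inhibition above about 50% at the single tested dose, limit read from the data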;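 also: plate controls were DMSO wells with enzyme for no effect and DMSO wells lacking enzyme for full effect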
Target sequence (Q9GZR1 628-1112 limits assumed): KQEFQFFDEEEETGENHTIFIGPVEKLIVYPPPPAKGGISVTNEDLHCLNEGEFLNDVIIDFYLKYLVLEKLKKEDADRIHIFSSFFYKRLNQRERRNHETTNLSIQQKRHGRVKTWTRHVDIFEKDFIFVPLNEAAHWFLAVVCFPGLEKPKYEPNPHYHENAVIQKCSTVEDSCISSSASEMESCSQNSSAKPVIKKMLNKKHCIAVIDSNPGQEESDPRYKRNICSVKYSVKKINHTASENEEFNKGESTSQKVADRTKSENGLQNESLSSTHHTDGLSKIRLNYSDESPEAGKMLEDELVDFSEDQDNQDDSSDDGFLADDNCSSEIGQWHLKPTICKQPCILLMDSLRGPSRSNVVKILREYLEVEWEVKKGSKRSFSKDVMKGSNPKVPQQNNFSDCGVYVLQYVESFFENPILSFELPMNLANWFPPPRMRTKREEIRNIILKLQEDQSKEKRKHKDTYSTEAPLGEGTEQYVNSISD
SENP8 block-1 – human SENP8 protease inhibitors, primary screen, biochemical, fluorescence, Nedd8 protein substrate, uHTS; recombinant SENP8; inhibition, % at 20 µM; 360,000 compounds, 0.64% hits; AID 602440, 2012; in the data active = inhibition mostly above about 40%, no sharp cut-off; inactive = mostly below about 27%
Target sequence (Q96LD8 whole entry, looked up): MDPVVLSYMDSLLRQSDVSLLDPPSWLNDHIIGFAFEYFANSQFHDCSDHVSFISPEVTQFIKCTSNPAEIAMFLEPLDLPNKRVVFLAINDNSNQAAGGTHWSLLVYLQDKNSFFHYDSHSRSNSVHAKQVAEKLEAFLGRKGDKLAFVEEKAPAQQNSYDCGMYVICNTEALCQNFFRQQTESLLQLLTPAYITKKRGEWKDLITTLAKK
SENP8 block-2 – SENP8 protease inhibitors, primary screen, biochemical, luminescence; inhibition, % at 10 µM; purified SENP8, Z-RLRGG-aminoluciferin cleavage; Sentrin-specific protease 8 (Homo sapiens), Q96LD8; 330,000 compounds, 1.2% hits; in the data active = inhibition above about 50%
SENP1 FRET inh – human SENP1 catalytic domain inhibitors, primary screen, biochemical, FRET, uHTS; Sentrin-specific protease 1 (Homo sapiens), Q9P0U3; recombinant SENP1 catalytic domain, CyPet-SUMO1-YPet FRET cleavage; 360,000 compounds, 0.21% hits; inhibition, % at 10 µM;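 active = inhibition at least 30% at 10 µM, raw YFP signal under a set limit, fluorescence ratio 0.5 to 1.5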;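 also: 0% = enzyme with DMSO and 100% = no enzyme wells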
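System: Recombinant human SENP1 catalytic domain, His6-tagged | Incubation: Enzyme reaction for 50 min at room temperature, dark | Medium: Tris pH 8 with BME, BSA, NP40 and catalase | Also added: 25 nM SUMO1 FRET substrate | Compound: 10 µM single point, 0.5% DMSO | Measured by: FRET fluorescence in CFP and YFP emission channels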
Apaf-1 inh – inhibitors of human Apaf-1 apoptosome, primary screen, biochemical, DEVD-Rh110 fluorescence, uHTS; inhibition, % at 20 µM; reconstituted apoptosome caspase-3 activity; AID 489030, 2010; 330,000 compounds, 0.71% hits; Apoptotic protease-activating factor 1 (Homo sapiens), O14727; active = inhibition of at least 40% at 20 µM;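 also: plate controls were DMSO wells for no effect and DEVD-CHO caspase inhibitor wells for full effect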
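Material: reconstituted apoptosome with Apaf-1, cytochrome c, caspase-9, procaspase-3, dATP / Buffer or medium: pH 7.5 Hepes buffer with CHAPS, BSA, DTT / Also added: cytochrome c with DEVD-Rh110 / Schedule: compound with Apaf-1, dATP, procaspase-3 30 min, then 50 min reaction, room temperature / Technique: rhodamine 110 fluorescence at Ex 480/Em 540 nm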
Apaf-1 inh conf2 – Apaf-1 inhibitors, single-dose retest, confirmation, biochemical, fluorescence, DEVD-Rh110, 20 µM | shares compounds with Apaf-1 inh | reconstituted apoptosome, caspase-3 DEVD-Rh110 fluorescence | inhibition, % at 20 µM | 1,800 compounds, 25% hits;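 active = mean inhibition of at least 40% at 20 µM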;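 also: plate controls were DMSO wells for no effect and DEVD-CHO caspase inhibitor control wells for full effect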
Rh110 quench – Rh110 fluorescence interference by putative Apaf-1 inhibitors, confirmation, artefact control for Apaf-1 inhibitor project, biochemical, 20 µM; shares compounds with Apaf-1 inh; quenched caspase reaction; activation (fluorescence interference), % at 20 µM; 1,800 tested, under 10 active; AID 504615, 2011;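 active = signal rise of 40% or more at 20 µM, treated as a fluorescence artifact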
Apaf1 inh interf – fluorescence interference of Apaf-1 inhibitor hits, dose response, artefact control for Apaf-1 inhibitor project; shares compounds with Apaf-1 inh; fluorescence interference counterscreen, Apaf-1 assay format; IC50, µM; 460 tested, under 10 active; AID 588538, 2011; call rule not given here
* = called active by the depositor; i = inactive; . = not tested or not shown. Shown are actives, neighbours in structure and some others; about 2.9% of the full set was active somewhere.

SMILES | SENP7 inh | SENP6 block | SENP8 block-1 | SENP8 block-2 | SENP1 FRET inh | Apaf-1 inh | Apaf-1 inh conf2 | Rh110 quench | others
COc1cc(NCc2ccccc2)c2ncn(Cc3ccccc3)c2c1 | 9 | -3 | 24 | -5 | 0 | 50* | 28 | 4
COC(=O)C1=CN(c2ccc3c(c2)OCO3)C(N)=C(C#N)C1c1ccccc1 (stereo unspecified) | . | . | -56 | . | -4 | . | . | .
CC(=O)Nc1cc2c(cc1Cl)-c1ccccc1C2O (stereo unspecified) | . | . | 10 | . | 2 | . | . | .
O=C(O)c1ccc2c(c1)S(=O)(=O)c1cc(N3CCN(c4cnccn4)CC3)ccc1C2=O | . | . | -55 | . | -29 | . | . | .
O=C(COc1ccc2ccc(=O)oc2c1)Nc1ccc(N2CCCCC2)cc1 | -5 | -15 | i | 0 | -33 | 47* | 14 | 9
COc1cc(N=c2ssnc2Cl)cc(OC)c1 | 7 | -3 | 19 | -1 | 3 | -1 | . | .
Cc1cccc(NC(=S)NCc2ccc3c(c2)cc(C)n3C)c1C | 2 | -12 | -2 | 3 | -13 | 66* | 16 | 5
CCCCn1nnnc1C(c1ccccc1)N1CCN(c2cccc(C(F)(F)F)n2)CC1 (stereo unspecified) | . | . | -26 | . | 4 | . | . | .
CCOC(=O)c1sc(NC(=O)c2ccc(=O)[nH]c2)nc1C | 6 | 8 | -67 | -3 | -8 | 14 | . | .
CCCC[n+]1ccn(C2=C([O-])c3ccccc3C(=O)/C2=N\S(=O)(=O)c2ccc(Br)cc2)c1 | 22 | 49 | 74* | -1 | 2 | 59* | 68* | 0 | Apaf1 inh interf=>100
COc1cc(Cl)ccc1OC1(C)CCN(Cc2ccc3ccccc3c2)C1 (stereo unspecified) | . | . | 22 | . | -1 | . | . | .
CC(C)c1ccc(/C=N/NC(=O)c2cccc(Cl)c2)cc1 | . | . | 0 | . | 1 | . | . | .
CCOC(=O)C(C(=O)OCC)c1cc(Br)c2noc3c2c1C(=O)c1ccccc1-3 | 23 | 65* | 87* | 22 | -22 | 89* | 74* | -7 | Apaf1 inh interf=>100
COc1ccc(Nc2cccc(Cl)c2)c(C(=O)O)c1 | 7 | 35 | -20 | 29 | 4 | 10 | . | .
CCCCN1C(=O)C(CC(=O)NC2CCCC2)CC(C(=O)N2CCOCC2)=C1C (stereo unspecified) | . | . | -22 | . | 3 | . | . | .
CCn1c2ccccc2c2c3ncc4cccn4c3ccc21 | 14 | -12 | -292 | 8 | -24 | 62* | 19 | 6
Cc1nc2ccccc2c(C)c1CC(=O)OC(C)C(=O)NC1(C#N)CCCCC1 (stereo unspecified) | -3 | -8 | -6 | -1 | 0 | 6 | . | .
COC(=O)c1ccccc1NC1=C/C(=N\S(=O)(=O)c2ccc(C(=O)O)cc2)c2ccccc2C1=O | 24 | 73* | -20 | 90* | 4 | 95* | 97* | 4 | Apaf1 inh interf=>100
Cc1sc(NC(=O)c2cc(-c3ccc(Cl)cc3)nc3ccccc23)c(C(N)=O)c1C | -15 | -22 | 6 | -7 | -2 | 1 | . | .
CC1(C)CN(C2CCCCC2)C(=O)[C@H]1CC(=O)Nc1ccc(Br)cc1 | . | . | 11 | . | 0 | . | . | .
Cc1ccc(CNc2ccc(O)cc2)cc1 | 5 | 48 | 72* | 44 | 2 | 94* | 11 | 7
C#CCOCCOCCOCCNc1nc(N2CCN(C(=O)[C@H](CCCCN)n3cc(CN)nn3)CC2)nc(N2CCN(C(=O)[C@H](CCCCN)n3cc([C@@H](N)[C@H](C)CC)nn3)CC2)n1 | -13 | -23 | 19 | -10 | -1 | 40* | 6 | -1
CCN1CCN(C2=C(NS(=O)(=O)c3ccccc3)C(=O)c3ccccc3C2=O)CC1 | 43 | 38 | 58* | 24 | -1 | 82* | 42* | 7 | Apaf1 inh interf=>100
CN(C)CCCNC(=S)NCC(c1ccc(Cl)cc1Cl)c1c[nH]c2ccccc12 (stereo unspecified) | -4 | -16 | 8 | 2 | -1 | 41* | 26 | 13
COc1cccc2cc(C(=O)NCc3ccc(Cl)cc3)c(=N)oc12 | -12 | -21 | -23 | -9 | 2 | 42* | 24 | 11
SMILES | SENP7 inh | SENP6 block | SENP8 block-1 | SENP8 block-2 | SENP1 FRET inh | Apaf-1 inh | Apaf-1 inh conf2 | Rh110 quench | others
CN(C)CCCN(C(=O)c1ccc(S(=O)(=O)N2CCCCC2)cc1)c1nc2cc3c(cc2s1)OCO3 | 5 | 4 | 15 | 8 | 0 | 42* | 14 | 3
CSc1ccc(S(=O)(=O)N2CCC(C(=O)Nc3ccccc3C(F)(F)F)CC2)cc1 | -6 | -1 | 4 | 2 | 0 | 20 | . | .
COc1ccc2[nH]c3c(c2c1)CCN1C(=O)C(CC(=O)NCCC2=CCCCC2)C[C@H](C(=O)N2CCOCC2)[C@@]31CCC1CCCC1 (stereo partly specified) | 4 | . | 8 | . | 1 | 44* | 29 | 16
C#CCOCCOCCOCCNc1nc(N2CCN(C(=O)[C@H](CCCCN)n3cc([C@@H](N)[C@H](C)CC)nn3)CC2)nc(N2CCN(C(=O)[C@H](CCC(=O)O)n3cc([C@@H](N)CCCCN)nn3)CC2)n1 | -10 | 2 | 30 | 5 | 1 | 47* | -4 | -2
CCN(CC)C(=O)[C@H]1C[C@H](CC(=O)NCc2cccc(C(F)(F)F)c2)C(=O)N2CCc3c([nH]c4ccc(Cl)cc34)[C@]12C | 3 | . | 18 | . | 0 | 46* | 29 | 17
O=C(OCc1nc2ccccc2s1)c1ccc([N+](=O)[O-])o1 | 8 | 38 | 35 | 3 | 0 | 69* | 15 | 7
CCCCCCCCCn1c2c(c(=N)c3c1CCC3)CCC2 | -6 | -23 | 13 | -5 | -1 | 50* | 18 | 10
CCC1(c2ccccc2)SC(=O)NC1=O (stereo unspecified) | . | . | 6 | . | 0 | . | . | .
CN(C)S(=O)(=O)c1ccc(Cl)c(NC(=O)CNC2(C)CCS(=O)(=O)C2)c1 (stereo unspecified) | 1 | -11 | -3 | -13 | 1 | 11 | . | .
Clc1ccc(N=c2ssnc2Cl)nc1 | 11 | 40 | 37 | 9 | 32* | 55* | 67* | 3 | Apaf1 inh interf=>100
C#CCOCCOCCOCCNc1nc(N2CCN(C(=O)C([C@@H](C)O)n3cc([C@@H](N)CCCCN)nn3)CC2)nc(N2CCN(C(=O)[C@H](CCCCN)n3cc([C@@H](N)CC(N)=O)nn3)CC2)n1 (stereo partly specified) | -6 | 0 | 25 | 11 | 5 | 51* | 9 | -2
Nc1nc(N)c2[nH]c(=S)[nH]c2n1 | . | . | -9 | . | -1 | . | . | .
